ChEMBL document CHEMBL1255409, “In vitro activity of ceftaroline against 623 diverse strains of anaerobic bacteria” (2010)

Experiments:
Format in all cases: functional
[1] = system: Clostridium citroniae; assay: Antimicrobial activity against Clostridium citroniae under anaerobic conditions after 44 hrs by CLSI-M11-47 protocol based agar dilution method; details: Enterocloster citroniae
Outline: (§1)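 Reference agar dilution per CLSI M11-A7 with plates made on test day. Clinical isolates were stored at −70°C in 20% skim milk, subcultured twice, and 48-h cell paste was suspended in brucella broth to 0.5 McFarland. About 10^5 CFU/spot was applied with a Steers replicator. Plates were incubated 44 h at 37°C anaerobically. MIC was the lowest concentration giving complete inhibition or marked growth reduction versus the drug-free control.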

[2] = system: Clostridium cadaveris; assay: Antimicrobial activity against Clostridium cadaveris under anaerobic conditions after 44 hrs by CLSI-M11-47 protocol based agar dilution method; outline: as §1
[3] = system: Anaerococcus prevotii; assay: Antimicrobial activity against Anaerococcus prevotii under anaerobic conditions after 44 hrs by CLSI-M11-47 protocol based agar dilution method; outline: as §1
[4] = system: Clostridium celerecrescens; assay: Antimicrobial activity against Clostridium celerecrescens under anaerobic conditions after 44 hrs by CLSI-M11-47 protocol based agar dilution method; details: Lacrimispora celerecrescens; outline: as §1
[5] = system: Prevotella bivia; assay: Antimicrobial activity against Prevotella bivia under anaerobic conditions after 44 hrs by CLSI-M11-47 protocol based agar dilution method
Outline: (§2)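 Clinical isolates were stored at −70°C in 20% skim milk and identified phenotypically or by partial 16S rRNA sequencing. Each strain was subcultured twice from frozen stock. Cell paste from 48-h cultures was suspended in brucella broth to a 0.5 McFarland standard. About 10^5 CFU per spot were applied by Steers replicator to agar dilution plates prepared on the day of testing. Plates were incubated 44 h at 37°C in an anaerobic chamber. MIC was taken as the lowest concentration giving complete inhibition or marked reduction of growth versus the drug-free control.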

[6] = system: Fusobacterium nucleatum; assay: Antimicrobial activity against Fusobacterium nucleatum under anaerobic conditions after 44 hrs by CLSI-M11-47 protocol based agar dilution method; outline: as §2
[7] = system: Prevotella nanceiensis; assay: Antimicrobial activity against Prevotella nanceiensis under anaerobic conditions after 44 hrs by CLSI-M11-47 protocol based agar dilution method; details: Hoylesella nanceiensis; outline: as §2
[8] = system: Prevotella tannerae; assay: Antimicrobial activity against Prevotella tannerae under anaerobic conditions after 44 hrs by CLSI-M11-47 protocol based agar dilution method; details: Alloprevotella tannerae; outline: as §2
[9] = system: Peptoniphilus asaccharolyticus; assay: Antimicrobial activity against Peptoniphilus asaccharolyticus under anaerobic conditions after 44 hrs by CLSI-M11-47 protocol based agar dilution method; outline: as §2
[10] = system: Clostridium paraputrificum; assay: Antimicrobial activity against Clostridium paraputrificum under anaerobic conditions after 44 hrs by CLSI-M11-47 protocol based agar dilution method; outline: as §1
[11] = system: Bacteroides thetaiotaomicron; assay: Antimicrobial activity against Bacteroides thetaiotaomicron under anaerobic conditions after 44 hrs by CLSI-M11-47 protocol based agar dilution method; outline: as §1
[12] = system: Paraclostridium bifermentans; assay: Antimicrobial activity against Clostridium bifermentans under anaerobic conditions after 44 hrs by CLSI-M11-47 protocol based agar dilution method; outline: as §1
[13] = system: Clostridium tertium; assay: Antimicrobial activity against Clostridium tertium under anaerobic conditions after 44 hrs by CLSI-M11-47 protocol based agar dilution method; outline: as §1
[14] = system: Gemella sanguinis; assay: Antimicrobial activity against Gemella sanguinis under anaerobic conditions after 44 hrs by CLSI-M11-47 protocol based agar dilution method; outline: as §2
[15] = system: Enterocloster clostridioformis; assay: Antimicrobial activity against Clostridium clostridioforme under anaerobic conditions after 44 hrs by CLSI-M11-47 protocol based agar dilution method; outline: as §1
[16] = system: Collinsella aerofaciens; assay: Antimicrobial activity against Colinsella aerofaciens under anaerobic conditions after 44 hrs by CLSI-M11-47 protocol based agar dilution method; outline: as §1
[17] = system: Lacticaseibacillus rhamnosus; assay: Antimicrobial activity against Lactobacillus rhamnosus under anaerobic conditions after 44 hrs by CLSI-M11-47 protocol based agar dilution method; outline: as §2
[18] = system: Eubacterium contortum; assay: Antimicrobial activity against Eubacterium contortum under anaerobic conditions after 44 hrs by CLSI-M11-47 protocol based agar dilution method; details: Faecalicatena contorta; outline: as §1
[19] = system: Bacteroides ovatus; assay: Antimicrobial activity against Bacteroides ovatus under anaerobic conditions after 44 hrs by CLSI-M11-47 protocol based agar dilution method; outline: as §1
[20] = system: Fusobacterium varium; assay: Antimicrobial activity against Fusobacterium varium under anaerobic conditions after 44 hrs by CLSI-M11-47 protocol based agar dilution method; outline: as §2
[21] = system: Finegoldia magna; assay: Antimicrobial activity against Finegoldia magna under anaerobic conditions after 44 hrs by CLSI-M11-47 protocol based agar dilution method; outline: as §1
[22] = system: Prevotella denticola; assay: Antimicrobial activity against Prevotella denticola under anaerobic conditions after 44 hrs by CLSI-M11-47 protocol based agar dilution method; outline: as §2
[23] = system: Gemella morbillorum; assay: Antimicrobial activity against Gemella morbillorum under anaerobic conditions after 44 hrs by CLSI-M11-47 protocol based agar dilution method; outline: as §2
[24] = system: Eggerthella lenta; assay: Antimicrobial activity against Eggerthella lenta under anaerobic conditions after 44 hrs by CLSI-M11-47 protocol based agar dilution method; outline: as §1
[25] = system: Atopobium parvulum; assay: Antimicrobial activity against Atopobium parvulum under anaerobic conditions after 44 hrs by CLSI-M11-47 protocol based agar dilution method; details: Lancefieldella parvula; outline: as §1
[26] = system: Paeniclostridium sordellii; assay: Antimicrobial activity against Clostridium sordellii under anaerobic conditions after 44 hrs by CLSI-M11-47 protocol based agar dilution method; details: Paraclostridium sordellii; outline: as §1
[27] = system: Prevotella corporis; assay: Antimicrobial activity against Prevotella corporis under anaerobic conditions after 44 hrs by CLSI-M11-47 protocol based agar dilution method; outline: as §2
[28] = system: Clostridium subterminale; assay: Antimicrobial activity against Clostridium subterminale under anaerobic conditions after 44 hrs by CLSI-M11-47 protocol based agar dilution method; outline: as §1
[29] = system: Porphyromonas asaccharolytica; assay: Antimicrobial activity against Porphyromonas asaccharolyticus under anaerobic conditions after 44 hrs by CLSI-M11-47 protocol based agar dilution method; outline: as §2
[30] = system: Slackia exigua; assay: Antimicrobial activity against Slackia exigua under anaerobic conditions after 44 hrs by CLSI-M11-47 protocol based agar dilution method; outline: as §2
[31] = system: Porphyromonas somerae; assay: Antimicrobial activity against Porphyromonas somerae under anaerobic conditions after 44 hrs by CLSI-M11-47 protocol based agar dilution method; outline: as §2
[32] = system: Peptostreptococcus stomatis; assay: Antimicrobial activity against Peptostreptococcus stomatis under anaerobic conditions after 44 hrs by CLSI-M11-47 protocol based agar dilution method; outline: as §2

CO/N=C(\C(=O)N[C@@H]1C(=O)N2C(C(=O)O)=C(CSc3nc(=O)c(O)nn3C)CS[C@H]12)c1csc(N)n1 [CEFTRIAXONE]
0.015 µg/mL: MIC50 [31]
0.125 µg/mL: MIC50 [6] | MIC50 [9]
16 µg/mL: MIC90 [14] | MIC90 [23]
4 µg/mL: MIC50 [1] | MIC50 [15] | MIC50 [21]
0.25 µg/mL: MIC50 [3] | MIC90 [9] | MIC50 [14] | MIC50 [23]
32 µg/mL: MIC90 [1] | MIC90 [15] | MIC50 [17]
> 64 µg/mL: MIC90 [5] | MIC50 [11] | MIC90 [11] | MIC50 [19] | MIC90 [19] | MIC50 [24] | MIC90 [24]
64 µg/mL: MIC90 [2] | MIC90 [4] | MIC90 [10] | MIC90 [12] | MIC90 [13] | MIC90 [17] | MIC90 [26] | MIC90 [28] | MIC90 [31]
2 µg/mL: MIC50 [2] | MIC50 [4] | MIC50 [5] | MIC50 [10] | MIC50 [12] | MIC50 [13] | MIC90 [16] | MIC90 [18] | MIC90 [25] | MIC50 [26] | MIC50 [28] | MIC90 [30] | MIC50 [32]
0.06 µg/mL: MIC50 [29] | MIC90 [29]
8 µg/mL: MIC90 [7] | MIC90 [8] | MIC90 [20] | MIC90 [21] | MIC90 [22] | MIC90 [27] | MIC90 [32]
0.5 µg/mL: MIC90 [3] | MIC90 [6] | MIC50 [16] | MIC50 [18] | MIC50 [25] | MIC50 [30]
1 µg/mL: MIC50 [7] | MIC50 [8] | MIC50 [20] | MIC50 [22] | MIC50 [27]

CCC[C@@H]1C[C@@H](C(=O)N[C@@H]([C@H]2O[C@H](SC)[C@H](O)[C@@H](O)[C@H]2O)[C@H](C)Cl)N(C)C1 [CLINDAMYCIN]
0.5 µg/mL: MIC50 [1] | MIC50 [3] | MIC50 [15] | MIC50 [24]
2 µg/mL: MIC90 [1] | MIC50 [2] | MIC50 [4] | MIC50 [10] | MIC50 [12] | MIC50 [13] | MIC90 [15] | MIC90 [16] | MIC90 [17] | MIC90 [18] | MIC50 [20] | MIC50 [21] | MIC90 [24] | MIC90 [25] | MIC50 [26] | MIC50 [28] | MIC90 [30]
64 µg/mL: MIC90 [14] | MIC90 [23]
0.25 µg/mL: MIC90 [32]
0.125 µg/mL: MIC50 [9] | MIC50 [14] | MIC50 [23]
128 µg/mL: MIC90 [2] | MIC90 [3] | MIC90 [4] | MIC90 [7] | MIC90 [8] | MIC90 [10] | MIC90 [11] | MIC90 [12] | MIC90 [13] | MIC90 [22] | MIC90 [26] | MIC90 [27] | MIC90 [28]
≤ 0.03 µg/mL: MIC50 [5] | MIC50 [7] | MIC50 [8] | MIC50 [22] | MIC50 [27] | MIC50 [29] | MIC50 [31] | MIC50 [32]
4 µg/mL: MIC50 [11] | MIC50 [19] | MIC90 [20]
0.06 µg/mL: MIC50 [6] | MIC90 [6] | MIC50 [16] | MIC50 [18] | MIC50 [25] | MIC50 [30]
1 µg/mL: MIC50 [17]
> 128 µg/mL: MIC90 [5] | MIC90 [9] | MIC90 [19] | MIC90 [21] | MIC90 [29] | MIC90 [31]
